The source made the active and inactive calls. No cut-off for these calls is given here.

The text below walks through data of ChEMBL document CHEMBL3576855, “Spongosine production by a Vibrio harveyi strain associated with the sponge Tectitethya crypta” (J Nat Prod, 2015).

Data set [1] has as its system RAW264.7. In words: Antiinflammatory activity in mouse RAW264.7 cells assessed as inhibition of LPS-stimulated nitric oxide production up to 30 ug/ml after 24 hrs by Colorimetry based Griess assay. It counts as functional, cell-based. Put shortly:
(§1)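 RAW 264.7 murine macrophages were pretreated with the nucleosides for 1 h at 0.1, 0.3, 1.0, 3.0, 10 and 30 μg/mL, with n = 6 wells per concentration. LPS (3 μg/mL) was then added and cells incubated 24 h. Nitrite was measured with Griess stain and expressed as percent reduction versus the LPS control. Significance was tested by ANOVA with Dunnett's test.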

The subject of data set [2] is RAW264.7. Kind of data set: Antiinflammatory activity in mouse RAW264.7 cells assessed as inhibition of LPS-stimulated nitric oxide production at 3 ug/ml after 24 hrs by Colorimetry based Griess assay. It is filed as functional. The note with it: RAW264.7, 24 h. Put shortly:
as §1

For data set [3], the system named is RAW264.7. In words: Cytotoxicity against mouse RAW264.7 cells assessed as cell viability after 48 hrs by MTT assay. It counts as cell-based. Particulars: raw264.7, 48 h.

Consider `COc1nc(N)c2nc[nH]c2n1`, for which the inhibition entry in the data set with RAW264.7 [1] is “Active”. Turning to `COc1nc(N)c2ncn([C@@H]3O[C@H](CO)[C@@H](O)[C@H]3O)c2n1` [BVT.115959], in the data set with RAW264.7 [2], the inhibition at 3 µg/mL came to 60%. The Activity entry with RAW264.7 [3] is reported as “Non-toxic”. As to `Nc1nc2c(nc(O)n2[C@H]2C[C@H](O)[C@@H](CO)O2)c(=O)[nH]1`, the Activity entry with RAW264.7 [3] is recorded as “Non-toxic”. As to `Nc1nc2c([nH]c(=O)n2[C@H]2C[C@H](O)[C@@H](CO)O2)c(=O)[nH]1`, in the data set on RAW264.7 [1], the inhibition result is “Active”. For the molecule `Nc1nc2c(ncn2[C@H]2C[C@H](O)[C@@H](CO)O2)c(=O)[nH]1` [DEOXYGUANOSINE], the Activity result in the data set on RAW264.7 [3] was “Non-toxic”. Turning to `COc1nc(N)c2ncn([C@H]3C[C@H](O)[C@@H](CO)O3)c2n1`, the inhibition entry in the data set with RAW264.7 [1] was “Active”. Besides, the Activity entry with RAW264.7 [3] is recorded as “Non-toxic”.

`Cc1cn([C@@H]2O[C@H](CO)[C@@H](O)[C@@H]2O)c(=O)[nH]c1=O`: the inhibition entry with RAW264.7 [1] is “Active”. Also, the Activity result in the data set on RAW264.7 [3] is “Non-toxic”. On to `Nc1nc(O)c2ncn([C@H]3C[C@H](O)[C@@H](CO)O3)c2n1`, for which the inhibition entry in the data set with RAW264.7 [1] is “Active”. In the case of `COc1nc(N)c2[nH]cnc2n1`, the Activity result with RAW264.7 [3] was “Non-toxic”.
